The source made the active and inactive calls. The rule behind the calls is not given here.
Columns and labels:
MCF7 [1] = test: Inhibition of KDM5 human MCF7 cells assessed as up-regulation of MT1F mRNA expression at 1 to 5 uM after 48 hrs by RT-qPCR assay relative to control; assay type: cell-based
Outline: (§1)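 MCF7 cells treated with compound or DMSO for 48 h; target mRNA quantified by real-time RT-PCR; biological triplicates.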

HEK-293T = test: Cytotoxicity against HEK293T cells assessed as cell killing at 5 to 10 uM after 24 hrs by bright-field microscopy; assay type: cell-based; conditions: human
MCF7 [2] = test: Inhibition of KDM5 human MCF7 cells assessed as up-regulation of STING mRNA expression at 1 to 5 uM after 48 hrs by RT-qPCR assay relative to control; assay type: cell-based; outline: as §1
[3] = Metabolic stability in human BT474 cell culture media assessed as parent compound remaining at 10 uM after 24 hrs by LC-MS/MS analysis; assay type: physicochemical; conditions: read-out: Stability
BT-474 [4] = test: Growth inhibition of human BT474 cells at 0.11 to 3.5 uM after 12 days by IncuCyte live cell imaging method; assay type: functional, cell-based
Outline: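 BT474 cells grown with compound; percent confluence tracked by IncuCyte live-cell imaging every 4 h over 300 h.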

[5] = molecular target: Lysine-specific demethylase 5A (Homo sapiens, UniProt P29375); test: Inhibition of KDM5A in human BT474 cells assessed as effect on H3K4me3 methylation levels up to 5 uM after 48 hrs by immunocytochemistry
[6] = Drug uptake in human BT474 cells at 2.5 uM after 24 hrs by LC-MS/MS analysis; assay type: ADME, cell-based; conditions: bt-474, 24 h
Outline: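 Compound incubated with BT474 cells for 24 h; cells lysed and compound level in the extract determined.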

[7] = Effective permeability of the compound at pH 7.4 by PAMPA; assay type: ADME; conditions: read-out: Peff
Outline: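 PAMPA with a lipid/dodecane artificial membrane and pH 7.4 buffer in donor and acceptor wells. Compounds diluted from 10 mM DMSO stock to 0.05 mM final, 0.5% DMSO. Donor stirred during a 30 min permeation at room temperature. Donor and acceptor concentrations read by UV. Permeability given in 10−6 cm s−1: >100 high, 10–100 moderate, <10 low.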

MCF7 [8] = test: Inhibition of KDM5 human MCF7 cells assessed as up-regulation of STING protein expression at 1 to 5 uM after 48 hrs by Western blot analysis relative to control; assay type: cell-based
Outline: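 MCF7 cells treated with compound or 0.1% DMSO for 30 or 48 h; total cell lysates analysed by Western blot with specific antibodies.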

MDA-MB-231 = test: Cytotoxicity against human MDA-MB-231 cells assessed as cell killing at 5 to 10 uM after 24 hrs by bright-field microscopy; assay type: functional, cell-based
BT-474 [9] = test: Cytotoxicity against human BT474 cells assessed as reduction in cell viability at >5 uM after 24 hrs by celltiter glo assay; assay type: functional, cell-based
Outline: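 BT474 cells treated with compound; viability read by CellTiter-Glo luminescence 24 h after treatment.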

MCF7 [10] = test: Inhibition of KDM5 human MCF7 cells assessed as up-regulation of MT1H mRNA expression at 1 to 5 uM after 48 hrs by RT-qPCR assay relative to control; assay type: cell-based; outline: as §1
MCF7 [11] = test: Cytotoxicity against human MCF7 cells assessed as cell killing at 5 to 10 uM after 24 hrs by bright-field microscopy; assay type: functional, cell-based

Sequence of Lysine-specific demethylase 5A (P29375 whole entry): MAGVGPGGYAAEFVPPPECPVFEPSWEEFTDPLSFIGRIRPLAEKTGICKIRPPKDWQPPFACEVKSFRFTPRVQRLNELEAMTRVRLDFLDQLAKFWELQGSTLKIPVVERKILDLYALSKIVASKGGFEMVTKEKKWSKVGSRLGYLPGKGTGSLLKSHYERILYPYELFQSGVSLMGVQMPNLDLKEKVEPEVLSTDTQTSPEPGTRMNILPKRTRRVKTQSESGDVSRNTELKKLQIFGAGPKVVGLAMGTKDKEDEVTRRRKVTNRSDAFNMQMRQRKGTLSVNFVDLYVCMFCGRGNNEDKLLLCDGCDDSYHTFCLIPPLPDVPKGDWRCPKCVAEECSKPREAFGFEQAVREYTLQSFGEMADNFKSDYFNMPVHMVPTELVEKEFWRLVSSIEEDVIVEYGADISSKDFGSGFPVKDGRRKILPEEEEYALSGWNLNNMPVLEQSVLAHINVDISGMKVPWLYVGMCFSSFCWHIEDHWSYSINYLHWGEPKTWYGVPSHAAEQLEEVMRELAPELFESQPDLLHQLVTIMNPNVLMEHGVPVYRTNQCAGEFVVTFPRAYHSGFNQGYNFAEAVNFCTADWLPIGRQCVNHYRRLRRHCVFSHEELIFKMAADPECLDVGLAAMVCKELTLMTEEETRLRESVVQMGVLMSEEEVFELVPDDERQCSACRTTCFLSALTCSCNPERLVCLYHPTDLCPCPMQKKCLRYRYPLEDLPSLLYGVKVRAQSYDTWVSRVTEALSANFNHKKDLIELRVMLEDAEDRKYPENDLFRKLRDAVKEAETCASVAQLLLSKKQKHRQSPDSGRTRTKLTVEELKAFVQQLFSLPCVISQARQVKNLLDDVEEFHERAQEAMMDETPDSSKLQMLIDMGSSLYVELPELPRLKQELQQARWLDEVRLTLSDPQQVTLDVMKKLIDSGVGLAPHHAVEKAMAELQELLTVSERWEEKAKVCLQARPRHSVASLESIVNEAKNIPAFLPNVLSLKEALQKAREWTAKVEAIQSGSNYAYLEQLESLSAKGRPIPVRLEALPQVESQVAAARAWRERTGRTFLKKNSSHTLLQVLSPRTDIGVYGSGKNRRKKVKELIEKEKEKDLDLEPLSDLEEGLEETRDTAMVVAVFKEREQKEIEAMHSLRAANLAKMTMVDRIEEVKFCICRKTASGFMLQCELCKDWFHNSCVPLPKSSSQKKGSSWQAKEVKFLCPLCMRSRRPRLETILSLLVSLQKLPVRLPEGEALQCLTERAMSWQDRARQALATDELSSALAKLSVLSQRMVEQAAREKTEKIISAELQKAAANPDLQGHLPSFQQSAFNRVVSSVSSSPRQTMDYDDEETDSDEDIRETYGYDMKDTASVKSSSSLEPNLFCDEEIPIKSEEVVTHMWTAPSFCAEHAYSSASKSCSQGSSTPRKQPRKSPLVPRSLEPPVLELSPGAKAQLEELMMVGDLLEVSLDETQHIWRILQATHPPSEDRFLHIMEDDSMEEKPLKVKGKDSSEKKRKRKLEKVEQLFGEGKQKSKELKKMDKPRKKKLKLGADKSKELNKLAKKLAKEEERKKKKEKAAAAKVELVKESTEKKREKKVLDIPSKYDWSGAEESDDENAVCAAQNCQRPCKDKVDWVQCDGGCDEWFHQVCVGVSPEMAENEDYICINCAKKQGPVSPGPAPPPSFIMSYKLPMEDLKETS

In the case of `CC(C)OC(=O)c1ccnc2cc(C(OCCN3CCCCC3)c3cccc(NC(=O)/C=C/CN(C)C)c3)sc12` (stereo not drawn), the fold change (FC) (MCF7 [1]) is reported as < 2, the Activity (HEK-293T) is reported as “Toxic” and the fold change (FC) (MCF7 [2]) is reported as < 2. The remaining at 24 h, 10 µM [3] was 80%, the “growth inhibition (GI)” value (BT-474 [4]) was “inactive” and the inhibition [5] was “inactive”. For the same compound, the Drug uptake [6] was “Active”, the Papp [7] was 71.4 ×10⁻⁶ cm/s and the fold change (FC) (MCF7 [8]) was < 2. For the same compound, the Activity (MDA-MB-231) was “Active”, the Activity (BT-474 [9]) was “Active” and the fold change (FC) (MCF7 [10]) was < 2. For the same compound, the Activity (MCF7 [11]) was “Active”.
